According to ChEMBL document CHEMBL1143971, “Synthesis, adenosine receptor binding and 3D-QSAR of 4-substituted 2-(2'-furyl)-1,2,4-triazolo[1,5-a]quinoxalines” (Bioorg Med Chem, 2008):

Tests used:
Format in all cases: cell-based
[1] = biological target: T1, Adenosine receptor A2b (Homo sapiens) (UniProt P29275); experiment: Displacement of [3]DPCPX from human adenosine A2B receptor expressed in HEK293 cells at 1 uM
T1 sequence (whole entry): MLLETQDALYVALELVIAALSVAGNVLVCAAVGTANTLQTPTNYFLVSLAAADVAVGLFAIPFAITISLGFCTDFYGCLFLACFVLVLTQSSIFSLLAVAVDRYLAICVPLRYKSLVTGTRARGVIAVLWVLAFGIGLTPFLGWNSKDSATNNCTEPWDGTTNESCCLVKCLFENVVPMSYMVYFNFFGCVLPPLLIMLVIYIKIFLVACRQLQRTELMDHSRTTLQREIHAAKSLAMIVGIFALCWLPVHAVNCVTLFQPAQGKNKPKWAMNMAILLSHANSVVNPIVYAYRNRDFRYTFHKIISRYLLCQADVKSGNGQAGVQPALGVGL
Procedure, shortened: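 At 1 µM test compound: 18 µg membranes, 35 nM [3H]DPCPX, 30 min at 25 °C, Tris/EDTA/MgCl2/benzamidine/adenosine deaminase buffer pH 6.5. Nonspecific binding from 400 µM NECA. Value expressed as % displacement of specific binding, calculated from total, nonspecific and competed dpm.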

Adenosine receptor A1 = biological target: T2, Adenosine receptor A1 (Homo sapiens, UniProt P30542); experiment: Displacement of [3]DPCPX from human adenosine A1 receptor expressed in CHO cells
T2 sequence (P30542 whole entry): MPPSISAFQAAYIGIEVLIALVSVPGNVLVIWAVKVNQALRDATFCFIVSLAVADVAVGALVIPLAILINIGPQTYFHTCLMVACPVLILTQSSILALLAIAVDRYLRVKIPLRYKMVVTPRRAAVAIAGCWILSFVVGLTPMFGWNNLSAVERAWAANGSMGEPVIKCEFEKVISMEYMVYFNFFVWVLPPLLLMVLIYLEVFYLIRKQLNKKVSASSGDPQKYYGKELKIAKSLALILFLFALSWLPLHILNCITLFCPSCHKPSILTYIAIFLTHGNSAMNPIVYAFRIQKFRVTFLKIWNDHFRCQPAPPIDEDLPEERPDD
Procedure, shortened: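 Membranes (15 µg) incubated 60 min at 25 °C with 2 nM [3H]DPCPX in 20 mM Hepes, 100 mM NaCl, 10 mM MgCl2, 2 U/mL adenosine deaminase, pH 7.4, plus 6 test concentrations (0.1 nM–1 µM). Nonspecific binding defined with 10 µM (R)-PIA. Filtration on GF/C, 4 ice-cold washes, scintillation counting. Ki from IC50 via Cheng–Prusoff.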

Adenosine receptor A2a [2] = biological target: T3, Adenosine receptor A2a (Homo sapiens, UniProt P29274); experiment: Displacement of [3]ZM241385 from human adenosine A2A receptor expressed in HeLa cells
T3 sequence (P29274 whole entry): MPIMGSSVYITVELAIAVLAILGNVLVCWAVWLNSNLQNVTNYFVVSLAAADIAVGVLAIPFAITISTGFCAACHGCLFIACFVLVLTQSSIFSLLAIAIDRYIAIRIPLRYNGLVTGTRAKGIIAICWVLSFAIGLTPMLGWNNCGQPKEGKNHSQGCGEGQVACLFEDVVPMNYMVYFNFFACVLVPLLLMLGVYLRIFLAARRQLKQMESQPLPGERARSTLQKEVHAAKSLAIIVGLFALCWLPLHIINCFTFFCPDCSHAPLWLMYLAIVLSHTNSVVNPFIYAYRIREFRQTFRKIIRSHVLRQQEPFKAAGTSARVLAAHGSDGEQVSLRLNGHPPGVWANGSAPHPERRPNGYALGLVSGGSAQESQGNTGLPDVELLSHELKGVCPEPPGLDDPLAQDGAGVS
Procedure, shortened: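 10 µg membranes, 3 nM [3H]ZM241385, 30 min at 25 °C in 50 mM Tris-HCl, 1 mM EDTA, 10 mM MgCl2, 2 U/mL adenosine deaminase, pH 7.4. Six test concentrations (0.1 nM–1 µM). Nonspecific binding from 50 µM NECA. GF/C filtration, four ice-cold washes, scintillation counting. Ki via Cheng–Prusoff.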

Adenosine receptor A3 = biological target: T4, Adenosine receptor A3 (Homo sapiens, UniProt P0DMS8); experiment: Displacement of [3]NECA from human adenosine A3 receptor expressed in HeLa cells
T4 sequence (P0DMS8 whole entry): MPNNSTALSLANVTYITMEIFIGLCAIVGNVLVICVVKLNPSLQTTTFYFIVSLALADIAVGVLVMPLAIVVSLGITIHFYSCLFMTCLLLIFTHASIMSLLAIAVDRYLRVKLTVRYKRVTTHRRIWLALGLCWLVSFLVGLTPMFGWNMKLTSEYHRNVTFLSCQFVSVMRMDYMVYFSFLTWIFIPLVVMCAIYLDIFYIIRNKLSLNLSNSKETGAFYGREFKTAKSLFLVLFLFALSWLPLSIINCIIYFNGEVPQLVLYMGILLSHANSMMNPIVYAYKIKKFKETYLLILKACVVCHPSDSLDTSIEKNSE
Procedure, shortened: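 90 µg membranes, 30 nM [3H]NECA, 180 min at 25 °C in 50 mM Tris-HCl, 1 mM EDTA, 5 mM MgCl2, 2 U/mL adenosine deaminase, pH 7.4. Test compound at six concentrations (0.1 nM–1 µM). Nonspecific binding with 100 µM (R)-PIA. GF/B filtration, six washes, scintillation counting. Ki = IC50/(1 + C/KD).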

Adenosine receptor A2b = biological target: T5, Adenosine receptor A2b (Homo sapiens, UniProt P29275); experiment: Displacement of [3]DPCPX from human adenosine A2B receptor expressed in HEK293 cells
T5 sequence (P29275 whole entry): T1 sequence (whole entry)
Procedure, shortened: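 Membranes (18 µg) incubated 30 min at 25 °C with 35 nM [3H]DPCPX in 50 mM Tris-HCl, 1 mM EDTA, 10 mM MgCl2, 0.1 mM benzamidine, 2 U/mL adenosine deaminase, pH 6.5, plus six concentrations (0.1 nM–1 µM). Nonspecific binding defined with 400 µM NECA. GF/B filtration, six washes with Tris pH 6.5. Ki via Cheng–Prusoff.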

[3] = biological target: T6, Adenosine receptor A1 (Homo sapiens) (UniProt P30542); experiment: Displacement of [3]DPCPX from human adenosine A1 receptor expressed in CHO cells at 1 uM
T6 sequence (whole entry): T2 sequence (P30542 whole entry)
Procedure, shortened: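 Single-point competition at 1 µM test compound: 15 µg membranes, 2 nM [3H]DPCPX, 60 min at 25 °C, Hepes/NaCl/MgCl2/adenosine deaminase buffer pH 7.4. 10 µM (R)-PIA for nonspecific binding. % displacement = (total binding − dpm)×100/(total − nonspecific).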

Adenosine receptor A2a [4] = biological target: T3, Adenosine receptor A2a; experiment: Displacement of [3]ZM241385 from human adenosine A2A receptor expressed in HeLa cells at 1 uM
Procedure, shortened: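 At 1 µM test compound: 10 µg membranes, 3 nM [3H]ZM241385, 30 min at 25 °C in Tris/EDTA/MgCl2/adenosine deaminase buffer, pH 7.4. Nonspecific binding from 50 µM NECA. Output is % displacement of specific binding, based on total and nonspecific dpm.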

[5] = biological target: T7, Adenosine receptor A3 (Homo sapiens) (UniProt P0DMS8); experiment: Displacement of [3]NECA from human adenosine A3 receptor expressed in HeLa cells at 1 uM
T7 sequence (whole entry): T4 sequence (P0DMS8 whole entry)
Procedure, shortened: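 At 1 µM test compound, 90 µg membranes were incubated with 30 nM [3H]NECA for 180 min at 25 °C in Tris/EDTA/5 mM MgCl2/adenosine deaminase buffer, pH 7.4. Nonspecific binding with 100 µM (R)-PIA. Result given as % displacement of specific binding.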

SMILES: c1ccc(CCNc2nc3ccccc3n3nc(-c4ccco4)nc23)cc1
- inhibition [1]: 46%
- Ki (Adenosine receptor A1): 0.0933 µM
- Ki (Adenosine receptor A2a [2]): 0.0513 µM
- Ki (Adenosine receptor A3): 0.372 µM

SMILES: OCCNc1nc2ccccc2n2nc(-c3ccco3)nc12
- Ki (Adenosine receptor A1): 0.00316 µM
- Ki (Adenosine receptor A2a [2]): 0.0631 µM
- Ki (Adenosine receptor A2b): 0.123 µM
- Ki (Adenosine receptor A3): 0.0302 µM

SMILES: c1ccc(COc2nc3ccccc3n3nc(-c4ccco4)nc23)cc1
- inhibition [3]: 13.8%
- inhibition (Adenosine receptor A2a [4]): 38%
- inhibition [1]: 3%
- Ki (Adenosine receptor A3): 1.55 µM

SMILES: COCCNc1nc2ccccc2n2nc(-c3ccco3)nc12
- inhibition [1]: 32%
- Ki (Adenosine receptor A1): 0.302 µM
- Ki (Adenosine receptor A2a [2]): 3.09 µM
- Ki (Adenosine receptor A3): 0.437 µM

SMILES: OCCN1CCN(c2nc3ccccc3n3nc(-c4ccco4)nc23)CC1
- inhibition [3]: 24.5%
- inhibition (Adenosine receptor A2a [4]): 12%
- inhibition [1]: 3%
- inhibition [5]: 24%

SMILES: c1coc(-c2nc3c(N4CCNCC4)nc4ccccc4n3n2)c1
- inhibition [3]: 12.3%
- inhibition (Adenosine receptor A2a [4]): 7%
- inhibition [1]: 4%
- inhibition [5]: 26.7%

SMILES: O=C(CCc1ccccc1)Nc1nc2ccccc2n2nc(-c3ccco3)nc12
- Ki (Adenosine receptor A1): 0.0126 µM
- Ki (Adenosine receptor A2a [2]): 0.0631 µM
- Ki (Adenosine receptor A2b): 0.501 µM
- Ki (Adenosine receptor A3): 0.126 µM

SMILES: NCC(O)CNc1nc2ccccc2n2nc(-c3ccco3)nc12 (centres undefined)
- inhibition (Adenosine receptor A2a [4]): 57%
- inhibition [1]: 34%
- inhibition [5]: 43%
- Ki (Adenosine receptor A1): 0.141 µM

SMILES: O=C(Nc1nc2ccccc2n2nc(-c3ccco3)nc12)c1ccco1
- Ki (Adenosine receptor A1): 0.2 µM
- Ki (Adenosine receptor A2a [2]): 0.398 µM
- Ki (Adenosine receptor A2b): 2.51 µM
- Ki (Adenosine receptor A3): 0.251 µM

SMILES: COCCCNc1nc2ccccc2n2nc(-c3ccco3)nc12
- inhibition [5]: 82%
- Ki (Adenosine receptor A1): 0.0741 µM
- Ki (Adenosine receptor A2a [2]): 0.372 µM
- Ki (Adenosine receptor A2b): 0.427 µM

SMILES: c1coc(CNc2nc3ccccc3n3nc(-c4ccco4)nc23)c1
- inhibition [5]: 57.3%
- Ki (Adenosine receptor A1): 0.0331 µM
- Ki (Adenosine receptor A2a [2]): 0.49 µM
- Ki (Adenosine receptor A2b): 1.74 µM

SMILES: CCOc1nc2ccccc2n2nc(-c3ccco3)nc12
- inhibition (Adenosine receptor A2a [4]): 38%
- inhibition [1]: 34%
- inhibition [5]: 69%
- Ki (Adenosine receptor A1): 3.72 µM

SMILES: c1coc(COc2nc3ccccc3n3nc(-c4ccco4)nc23)c1
- inhibition [3]: 55.1%
- inhibition (Adenosine receptor A2a [4]): 8%
- inhibition [1]: 3%
- Ki (Adenosine receptor A3): 0.0661 µM

SMILES: c1ccc(CNc2nc3ccccc3n3nc(-c4ccco4)nc23)cc1
- inhibition [1]: 24%
- inhibition [5]: 32.6%
- Ki (Adenosine receptor A1): 0.102 µM
- Ki (Adenosine receptor A2a [2]): 0.302 µM

SMILES: c1coc(-c2nc3c(OCc4ccoc4)nc4ccccc4n3n2)c1
- Ki (Adenosine receptor A1): 0.537 µM
- Ki (Adenosine receptor A2a [2]): 0.575 µM
- Ki (Adenosine receptor A2b): 0.145 µM
- Ki (Adenosine receptor A3): 0.676 µM

SMILES: COc1nc2ccccc2n2nc(-c3ccco3)nc12
- inhibition [1]: 28%
- inhibition [5]: 57.4%
- Ki (Adenosine receptor A1): 0.331 µM
- Ki (Adenosine receptor A2a [2]): 0.398 µM

SMILES: OCCN(CCO)c1nc2ccccc2n2nc(-c3ccco3)nc12
- inhibition [1]: 46%
- inhibition [5]: 51.7%
- Ki (Adenosine receptor A1): 0.0589 µM
- Ki (Adenosine receptor A2a [2]): 0.11 µM

SMILES: O=C(Cc1ccccc1)Nc1nc2ccccc2n2nc(-c3ccco3)nc12
- Ki (Adenosine receptor A1): 0.0631 µM
- Ki (Adenosine receptor A2a [2]): 0.158 µM
- Ki (Adenosine receptor A2b): 0.251 µM
- Ki (Adenosine receptor A3): 0.1 µM

SMILES: COC(CNc1nc2ccccc2n2nc(-c3ccco3)nc12)OC
- inhibition (Adenosine receptor A2a [4]): 20%
- inhibition [1]: 22%
- inhibition [5]: 55.3%
- Ki (Adenosine receptor A1): 0.575 µM

SMILES: CC(=O)Nc1nc2ccccc2n2nc(-c3ccco3)nc12
- Ki (Adenosine receptor A1): 0.112 µM
- Ki (Adenosine receptor A2a [2]): 0.2 µM
- Ki (Adenosine receptor A2b): 0.251 µM
- Ki (Adenosine receptor A3): 0.251 µM

SMILES: Nc1nc2ccccc2n2nc(-c3ccco3)nc12
- Ki (Adenosine receptor A1): 0.00562 µM
- Ki (Adenosine receptor A2a [2]): 0.0112 µM
- Ki (Adenosine receptor A2b): 0.0132 µM
- Ki (Adenosine receptor A3): 0.331 µM

SMILES: CCN(CC)c1nc2ccccc2n2nc(-c3ccco3)nc12
- inhibition [5]: 10.4%
- Ki (Adenosine receptor A1): 0.135 µM
- Ki (Adenosine receptor A2a [2]): 0.398 µM
- Ki (Adenosine receptor A2b): 2.4 µM

SMILES: O=C(Nc1nc2ccccc2n2nc(-c3ccco3)nc12)c1cccs1
- inhibition (Adenosine receptor A2a [4]): 10%
- inhibition [1]: 21%
- inhibition [5]: 52%
- Ki (Adenosine receptor A1): 0.0501 µM

SMILES: CC(O)CNc1nc2ccccc2n2nc(-c3ccco3)nc12 (centres undefined)
- Ki (Adenosine receptor A1): 0.00398 µM
- Ki (Adenosine receptor A2a [2]): 0.0479 µM
- Ki (Adenosine receptor A2b): 0.0676 µM
- Ki (Adenosine receptor A3): 0.0229 µM

SMILES: c1ccc(Nc2nc3ccccc3n3nc(-c4ccco4)nc23)cc1
- inhibition [1]: 49%
- inhibition [5]: 71.7%
- Ki (Adenosine receptor A1): 0.0457 µM
- Ki (Adenosine receptor A2a [2]): 0.0646 µM

SMILES: CN(C)c1nc2ccccc2n2nc(-c3ccco3)nc12
- inhibition [3]: 31.1%
- inhibition [1]: 17%
- inhibition [5]: 50.7%
- Ki (Adenosine receptor A2a [2]): 0.309 µM
